Tests used:
Assay type in all cases: biochemical
[1] = tested on: TDP-43 in HeLa cytosol; experiment: Suppression by NTRs of GR-induced precipitation of cytosolic TDP-43; conditions: equimolar NTR, three independent experiments
In short: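 Cytosol came from digitonin-permeabilised HeLa cells, cleared at 21,000 g. TMR-DPRs were added and the mix held 15 min at 4°C, then spun at 21,000 g for 15 min. Equal volumes of pellet and supernatant were analysed by western blot.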

[2] = tested on: TDP-43 condensates; experiment: Suppression of phase separation of TDP-43 alone by NTRs; conditions: equimolar NTR, 5 μM TDP-43, Tev cleavage
In short: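 TDP-43-MBP-His (Ni-NTA then amylose purified) and TNPO1 were buffer-exchanged into 20 mM HEPES-NaOH pH 7.4, 150 mM NaCl, 1 mM DTT. TDP-43 at 5 μM, with or without 5 μM TNPO1, was started with 1 μg/ml Tev protease. Absorbance at 395 nm was read over 16 h and normalised to TDP-43 + Tev alone.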

[3] = tested on: TDP-43; experiment: Sedimentation of TDP-43 with GST-GR25 and NTRs; conditions: GST-GR25, NTR added prior to Tev cleavage; three independent experiments
In short: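 1 µM TDP-43-MBP-His was Tev-cleaved (20 µg/ml His-Tev, 60 min, 30°C) with or without equimolar GST-tagged DPR and/or NTRs, then spun 15 min at 21,000 g, 4°C. Equal supernatant and pellet volumes were analysed by SDS-PAGE with Sypro-Ruby or western blot. Percentage of soluble cleaved TDP-43 is the mean ± SEM of three experiments, compared by one-way ANOVA with Dunnett's test.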

[4] = tested on: GST-GR25 / TDP-43; experiment: Sedimentation of GST-GR25 with TDP-43 and NTRs; conditions: equimolar NTR; three independent experiments
In short: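 1 µM TDP-43-MBP-His was Tev-cleaved (20 µg/ml His-Tev, 60 min, 30°C) with or without equimolar GST-tagged DPR and/or NTRs. Samples were centrifuged 15 min at 21,000 g, 4°C. Equal volumes of supernatant and pellet were analysed by anti-GST western blot.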

[5] = tested on: GR- or PR-induced TDP-43 condensates; experiment: Suppression of GR- or PR-induced TDP-43 condensates by NTRs; conditions: equimolar NTR; TMR-GR25 or TMR-PR25; Tev cleavage
In short: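 SEC-purified TDP-43-MBP-His (2 μM) was mixed with MBP-TDP-43-GFP-His at 1:4–1:5, together with equimolar TMR-labelled DPR, with or without NTRs. Mixing preceded cleavage with 100 μg/ml His-Tev in 50 mM Tris pH 7.5, 200 mM NaCl, 2 mM DTT. Condensates were imaged by laser scanning confocal microscopy.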

[6] = tested on: TDP-43; experiment: TDP-43 turbidity assay; conditions: n = 3
In short: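 TDP-43-MBP-His (Ni-NTA then amylose purified) and TNPO1 were buffer-exchanged into 20 mM HEPES-NaOH pH 7.4, 150 mM NaCl, 1 mM DTT. TDP-43 at 5 µM final was combined with 2 µM DPR peptide (PBS control), 5 µM TNPO1, or both. Phase separation was started with 1 µg/ml Tev protease, and absorbance at 395 nm was followed over 16 h. Values were normalized to TDP-43 plus Tev alone.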

B1: TNPO1: nuclear import receptor, recombinant (protein)
chain: MVWDRQTKMEYEWKPDEQGLQQILQLLKESQSPDTTIQRTVQQKLEQLNQYPDFNNYLIFVLTKLKSEDEPTRSLSGLILKNNVKAHFQNFPNGVTDFIKSECLNNIGDSSPLIRATVGILITTIASKGELQNWPDLLPKLCSLLDSEDYNTCEGAFGALQKICEDSAEILDSDVLDRPLNIMIPKFLQFFKHSSPKIRSHAVACVNQFIISRTQALMLHIDSFIENLFALAGDEEPEVRKNVCRALVMLLEVRMDRLLPHMHNIVEYMLQRTQDQDENVALEACEFWLTLAEQPICKDVLVRHLPKLIPVLVNGMKYSDIDIILLKGDVEEDETIPDSEQDIRPRFHRSRTVAQQHDEDGIEEEDDDDDEIDDDDTISDWNLRKCSAAALDVLANVYRDELLPHILPLLKELLFHHEWVVKESGILVLGAIAEGCMQGMIPYLPELIPHLIQCLSDKKALVRSITCWTLSRYAHWVVSQPPDTYLKPLMTELLKRILDSNKRVQEAACSAFATLEEEACTELVPYLAYILDTLVFAFSKYQHKNLLILYDAIGTLADSVGHHLNKPEYIQMLMPPLIQKWNMLKDEDKDLFPLLECLSSVATALQSGFLPYCEPVYQRCVNLVQKTLAQAMLNNAQPDQYEAPDKDFMIVALDLLSGLAEGLGGNIEQLVARSNILTLMYQCMQDKMPEVRQSSFALLGDLTKACFQHVKPCIADFMPILGTNLNPEFISVCNNATWAIGEISIQMGIEMQPYIPMVLHQLVEIINRPNTPKTLLENTAITIGRLGYVCPQEVAPMLQQFIRPWCTSLRNIRDNEEKDSAFRGICTMISVNPSGVIQDFIFFCDAVASWINPKDDLRDMFCKILHGFKNQVGDENWRRFSDQFPLPLKERLAAFYGV
modifications: left off: His6, N-terminal, kept
- suppression of GR-induced precipitation of cytosolic TDP-43 [1]: efficiently suppressed GR-induced precipitation of cytosolic TDP-43
- suppression of phase separation of TDP-43 alone [2]: unable to abolish condensate formation of TDP-43
- reversal of poly-GR-enhanced sedimentation of TDP-43 [3]: efficiently reverted
- rescue of GST-GR25 solubility in presence of TDP-43 [4]: completely rescued
- suppression of GR- or PR-induced TDP-43 condensates [5]: suppress the GR- or PR-induced formation of TDP-43 condensates
- effect on GR-mediated promotion of TDP-43 turbidity ([6]; 5 μM TNPO1, 2 μM GR20, 5 μM TDP-43, 395 nm, 16 h): effectively suppressed
- effect on TDP-43 turbidity increase in absence of GR ([6]; 5 μM TNPO1, 5 μM TDP-43, Tev cleavage, 395 nm): did not affect
